Activity calls are given as the source filed them.
Key:
K562 [1] = experiment: Effect on HIST1H2BH gene expression in human K562 cells assessed as change in mRNA transcript expression at 10 nM after 48 hrs by DNA microarray analysis relative to control; type: functional
In short: (§1)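 Transcripts were profiled on Affymetrix GeneChip Human Gene 1.0 ST arrays in K562 cells treated at 10 nM. Treated cells were collected at 6, 12, 24 and 48 h; untreated controls were collected at 48 h. Transcripts changed at least twofold versus control were scored.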

K562 [2] = experiment: Effect on TXNIP gene expression in human K562 cells assessed as change in mRNA transcript expression at 10 nM after 48 hrs by DNA microarray analysis relative to control; type: functional
In short: (§2)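 K562 CML cells (b3a2 Bcr-Abl) kept under standard culture conditions were exposed to 10 nM conjugate and harvested at 6, 12, 24 and 48 h. Untreated controls were harvested at 48 h. Whole-transcript oligonucleotide microarray profiling was done, and changes of at least twofold versus control were scored.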

K562 [3] = experiment: Effect on HIST1H3F gene expression in human K562 cells assessed as change in mRNA transcript expression at 10 nM after 48 hrs by DNA microarray analysis relative to control; type: functional; in short: as §1
K562 [4] = experiment: Effect on COMMD10 gene expression in human K562 cells assessed as change in mRNA transcript expression at 10 nM after 48 hrs by DNA microarray analysis relative to control; type: functional; in short: as §1
K562 [5] = experiment: Downregulation of histone H4E mRNA expression in human K562 cells at 125 nM after 48 hrs by real-time PCR analysis; type: functional, cell-based
In short: (§3)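 K562 cells were treated for 48 h, and H4c and H4e mRNA were measured by one-step real-time RT-PCR. Reverse transcription ran at 50 °C for 10 min, then hot-start activation at 95 °C for 15 min. Cycling was 45 cycles of 95 °C 15 s, 55 °C 30 s and 72 °C 30 s. Levels were normalized to GAPDH mRNA; error bars are SD.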

K562 [6] = experiment: Effect on STAG1 gene expression in human K562 cells assessed as change in mRNA transcript expression at 10 nM after 48 hrs by DNA microarray analysis relative to control; type: functional
In short: (§4)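 K562 CML cells (b3a2 Bcr-Abl) in standard ATCC-recommended culture, exposed once to 10 nM conjugate and harvested at 48 h. Untreated controls were also collected at 48 h. Transcripts were profiled on Human Gene 1.0 ST whole-genome oligonucleotide arrays, and each treated level was expressed relative to the untreated control, with a cutoff of at least twofold change.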

[7] = system: histone H4c gene fragment DNA (human); experiment: Binding affinity to 5'-AGAAAA-3' sequence of 223 bp human histone H4c gene fragment DNA assessed as DNA alkylating activity at 5 to 100 nM after 15 hrs by PAGE
K562 [8] = experiment: Cell cycle arrest in human K562 cells assessed as increase in accumulation at S phase at 125 to 250 nM after 48 hrs propidium iodide staining-based FACS analysis; type: functional
In short: (§5)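 K562 cells, from ATCC and kept under ATCC-recommended conditions, were treated for 48 h and pelleted at 200g for 5 min. They were resuspended in PBS, fixed with prechilled 70% ethanol and stained with propidium iodide at 50 µg/mL. DNA content was read by flow cytometry to assign the G0–G1, S and G2–M fractions; sub-2C DNA content was taken as apoptosis.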

K562 [9] = experiment: Effect on INPP1 gene expression in human K562 cells assessed as change in mRNA transcript expression at 10 nM after 48 hrs by DNA microarray analysis relative to control; type: functional; in short: as §4
K562 [10] = experiment: Effect on RHCE/RHD gene expression in human K562 cells assessed as change in mRNA transcript expression at 10 nM after 48 hrs by DNA microarray analysis relative to control; type: functional; in short: as §4
K562 [11] = experiment: Effect on ARRDC3 gene expression in human K562 cells assessed as change in mRNA transcript expression at 10 nM after 48 hrs by DNA microarray analysis relative to control; type: functional; in short: as §1
K562 [12] = experiment: Effect on PLA2G6 gene expression in human K562 cells assessed as change in mRNA transcript expression at 10 nM after 48 hrs by DNA microarray analysis relative to control; type: functional; in short: as §4
K562 [13] = experiment: Effect on HIST1H2B gene expression in human K562 cells assessed as change in mRNA transcript expression at 10 nM after 48 hrs by DNA microarray analysis relative to control; type: functional; in short: as §1
K562 [14] = experiment: Effect on BBS9 gene expression in human K562 cells assessed as change in mRNA transcript expression at 10 nM after 48 hrs by DNA microarray analysis relative to control; type: functional; in short: as §1
K562 [15] = experiment: Downregulation of histone H4C mRNA expression in human K562 cells at 125 nM after 48 hrs by real-time PCR analysis; type: functional, cell-based; in short: as §3
K562 [16] = experiment: Effect on TMEM126A gene expression in human K562 cells assessed as change in mRNA transcript expression at 10 nM after 48 hrs by DNA microarray analysis relative to control; type: functional; in short: as §2
K562 [17] = experiment: Effect on CREB3L1 gene expression in human K562 cells assessed as change in mRNA transcript expression at 10 nM after 48 hrs by DNA microarray analysis relative to control; type: functional; in short: as §1
K562 [18] = experiment: Effect on TCN1 gene expression in human K562 cells assessed as change in mRNA transcript expression at 10 nM after 48 hrs by DNA microarray analysis relative to control; type: functional; in short: as §4
K562 [19] = experiment: Effect on HIST1H4J gene expression in human K562 cells assessed as down-regulation of mRNA transcript expression at 10 nM after 48 hrs by DNA microarray analysis relative to control; type: functional; in short: as §4
K562 [20] = experiment: Effect on HIST1H1C gene expression in human K562 cells assessed as change in mRNA transcript expression at 10 nM after 48 hrs by DNA microarray analysis relative to control; type: functional; in short: as §1
K562 [21] = experiment: Cell cycle arrest in human K562 cells assessed as decrease in accumulation at G1 phase at 125 to 250 nM after 48 hrs propidium iodide staining-based FACS analysis; type: functional; in short: as §5
K562 [22] = experiment: Downregulation of histone H4C mRNA expression in human K562 cells at 250 nM after 48 hrs by real-time PCR analysis; type: functional
In short: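 Treated K562 cells were assayed by one-step real-time RT-PCR. Reverse transcription ran 50 °C for 10 min, then hot-start polymerase activation at 95 °C for 15 min. Cycling was 45 cycles of 95 °C 15 s, 55 °C 30 s and 72 °C 30 s. Levels were normalized to GAPDH mRNA; error shown as standard deviation.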

K562 [23] = experiment: Effect on HSPA1B gene expression in human K562 cells assessed as change in mRNA transcript expression at 10 nM after 48 hrs by DNA microarray analysis relative to control; type: functional; in short: as §4
K562 [24] = experiment: Effect on PRG2 gene expression in human K562 cells assessed as change in mRNA transcript expression at 10 nM after 48 hrs by DNA microarray analysis relative to control; type: functional; in short: as §4
K562 [25] = experiment: Effect on CLCA1 gene expression in human K562 cells assessed as change in mRNA transcript expression at 10 nM after 48 hrs by DNA microarray analysis relative to control; type: functional; in short: as §1

Activity [7]: Active
Structure (SMILES): CC(=O)Nc1cn(C)c(C(=O)Nc2cn(C)c(C(=O)NCCC(=O)Nc3cn(C)c(C(=O)NCCCC(=O)Nc4cc(C(=O)Nc5cn(C)c(C(=O)Nc6ccc7[nH]c(C(=O)N8CC(CCl)c9c8cc(O)c8ccccc98)cc7c6)n5)n(C)c4)n3)n2)n1 (stereo not given)
fold change (FC) (K562 [1]): >=2
fold change (FC) (K562 [2]): >=2
fold change (FC) (K562 [3]): >=2
fold change (FC) (K562 [4]): >=2
Activity (K562 [5]): Active
fold change (FC) (K562 [6]): >=2
Activity (K562 [8]): Active
fold change (FC) (K562 [9]): >=2
fold change (FC) (K562 [10]): >=2
fold change (FC) (K562 [11]): >=2
fold change (FC) (K562 [12]): >=2
fold change (FC) (K562 [13]): >=2
fold change (FC) (K562 [14]): >=2
Activity (K562 [15]): Active
fold change (FC) (K562 [16]): >=2
fold change (FC) (K562 [17]): >=2
fold change (FC) (K562 [18]): >=2
fold change (FC) (K562 [19]): 2.61
fold change (FC) (K562 [20]): >=2
Activity (K562 [21]): Active
Activity (K562 [22]): 93%
fold change (FC) (K562 [23]): >=2
fold change (FC) (K562 [24]): >=2
fold change (FC) (K562 [25]): >=2

Source: ChEMBL document CHEMBL1157704, “Potent activity against K562 cells by polyamide-seco-CBI conjugates targeting histone H4 genes” (Bioorg Med Chem, 2010)
